Hits are enriched below; roughly 2.8% of the tested compounds scored in any of these assays.
SIRT5 inh: sirtuin-5 (human) deacylase inhibition | inhibition, % at 15 µM | Q9NXA8 | actives 1.1% (n = 330,000) | Purified SirT5, succinyl-peptide AMC, trypsin-coupled fluorescence | AID 652115; in the data active = inhibition above about 15%; inconclusive = no clear call, values can overlap the other calls
Target sequence (Q9NXA8 whole entry, looked up): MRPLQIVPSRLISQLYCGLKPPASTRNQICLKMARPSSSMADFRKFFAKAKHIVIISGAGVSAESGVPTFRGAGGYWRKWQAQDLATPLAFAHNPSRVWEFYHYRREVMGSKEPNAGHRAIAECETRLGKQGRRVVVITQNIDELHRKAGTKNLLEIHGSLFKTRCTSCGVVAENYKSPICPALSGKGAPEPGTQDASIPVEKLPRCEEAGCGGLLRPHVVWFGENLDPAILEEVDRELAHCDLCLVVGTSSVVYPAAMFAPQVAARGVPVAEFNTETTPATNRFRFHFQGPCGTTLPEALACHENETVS
E-sel inducer: E-selectin induction on HUVECs; P16581; activation, % at 7.58 µM; AID 686992; actives 0.37% (n = 260,000); HUVEC E-selectin immunofluorescence imaging; normalized: neutral wells 0, TNF-alpha wells 100;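 active = mean E-selectin-positive cell signal at least 10% of the positive control, reached in at least 60% of replicates, without over 20% cell loss; inconclusive = no rule given, readout overlaps actives, possibly toxicity-flagged; inactive = the rest, including those meeting only one limit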
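Test system – human umbilical vein endothelial cells (HUVEC), E-selectin induction · Input – 3,000 HUVEC seeded per well · Buffer or medium – EGM-2, gelatin · Compound dosing – single-point compound dose · Detection – immunofluorescence imaging · Measure – percent E-selectin-positive cells · Controls – TNF-alpha high, DMSO low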
DENV2 CPE: inhibitors of DENV2 cytopathic effect | actives 1.7% (n = 350,000) | DENV2-infected cells, cytopathic effect rescue, plate reader | CPE inhibition, % at 9.99 µM; in the data active = CPE inhibition above about 20%, passing the limit was not always enough; inconclusive = no clear call, values can overlap the other calls; tested in BHK-21 cells
Hits are given with their value; n = inactive; u = inconclusive; x = no result shown; ! = not confirmed by another sample.

SMILES	SIRT5 inh	E-sel inducer	DENV2 CPE
O=C(C[C@@H]1CC[C@H]2[C@@H](COC[C@H](O)CN2C(=O)Nc2ccc(F)cc2)O1)NCCc1ccncc1	n	n	n
Cc1noc(C)c1NC(=O)Nc1ccc2c(c1)C(=O)N([C@@H](C)CO)C[C@@H](C)[C@H](CN(C)S(=O)(=O)c1ccc(Cl)cc1)O2	n	n	28
CO[C@H]1CN(C)C(=O)c2ccc(NC(=O)NC(C)C)cc2OC[C@H](C)N(C(=O)CC2CC2)C[C@@H]1C	n	n	n
CO[C@H]1CN(C)C(=O)c2ccc(NC(=O)C3CCCC3)cc2OC[C@@H](C)N(C(C)=O)C[C@H]1C	n	n	n
O=C1CC(N2CCSCC2)C(=O)N1c1cccc(Br)c1 (stereo unspecified)	n	43.1	n
C[C@H]1CN([C@@H](C)CO)C(=O)c2cc(Br)cnc2O[C@@H]1CN(C)Cc1ccccn1	n	n	n
Cc1ccccc1S(=O)(=O)N1CC(=O)N2[C@H](C1)[C@@H](c1ccc(C#CCN(C)C)cc1)[C@@H]2CO	n	n	n
O=C(C[C@H]1CC[C@H]2[C@@H](COC[C@@H](O)CN2S(=O)(=O)c2cccc(Cl)c2)O1)Nc1ccc(-c2ccccc2)cc1	19	n	n
Cc1ccc(S(=O)(=O)N[C@@H]2CC[C@H](CC(=O)NCc3ccc(Cl)c(Cl)c3)O[C@H]2CO)cc1	n	n	22
CC1=CC(C)(C)n2c(O)c(N=N)c3cc(C)cc1c32	n	n	49
CC(=O)c1cccc(NC(=S)N2CCN(S(=O)(=O)c3ccccc3)CC2)c1	n	n	69
CCCNC(=O)C[C@@H]1CC[C@@H]2[C@@H](COc3ccc(NC(=O)c4cccc(C(F)(F)F)c4)cc3C(=O)N2C)O1	n	n	n
Cc1cc(C)n(CC(C)NC(=O)CCc2nnc(CCc3ccccc3)o2)n1 (stereo unspecified)	n	x	n
C[C@@H]1CN([C@H](C)CO)C(=O)c2cc(C#Cc3ccccc3)cnc2O[C@@H]1CN(C)S(=O)(=O)c1ccccc1F	n	n	u
Cc1ccc(S(=O)(=O)N[C@@H]2CC[C@@H](CCNC(=O)CN3CCOCC3)O[C@H]2CO)cc1	n	n	26
CCC(C)n1c(=S)[nH]c2ccccc2c1=O (stereo unspecified)	n	x	n
CC(=O)N1[C@@H](CO)[C@@H](c2ccc(-c3ccc(C#N)cc3)cc2)C12CN(C(=O)C1CC1)C2	x	n	n
COc1ccc(CN(C)C[C@H]2Oc3ccc(NC(=O)c4ccncc4)cc3C(=O)N([C@@H](C)CO)C[C@@H]2C)cc1	n	n	n
COc1cccc(-c2ccc3c(c2)[C@@H]2[C@@H](CCN2C(=O)c2ccc(F)cc2)[C@@H](CO)N3)c1	n	n	n
C[C@H]1CCCCO[C@@H](CN(C)Cc2ccc(C(=O)O)cc2)[C@@H](C)CN([C@@H](C)CO)C(=O)c2cc(NC(=O)CCC(F)(F)F)ccc2O1	n	n	n
C/C=C/c1ccc([C@H]2[C@@H](CN(C)C(=O)CC)N(C(=O)NC(C)C)[C@H]2CO)cc1	n	n	27
COc1ccc(NC(=O)C2CCC(CNS(=O)(=O)c3cccs3)CC2)cc1OC (stereo unspecified)	n	n	31
Cc1cc(C)cc(OCc2nc(-c3cccnc3)no2)c1	n	x	n
C[C@H](CO)N1C[C@H](C)[C@@H](CN(C)C(=O)c2cccnc2)Oc2cc(C#CC3(O)CCCC3)ccc2S1(=O)=O	n	x	n
CNC[C@@H]1OCCCC[C@H](C)Oc2ccc(NC(=O)Nc3cccc4ccccc34)cc2C(=O)N([C@H](C)CO)C[C@@H]1C	x	n	x
SMILES	SIRT5 inh	E-sel inducer	DENV2 CPE
C[C@@H]1CN([C@@H](C)CO)C(=O)c2cc(NC(=O)c3ccccc3)ccc2O[C@@H](C)CCCCO[C@H]1CN(C)C(=O)Cc1ccccc1	n	x	n
C[C@H]1CN([C@@H](C)CO)C(=O)Cc2cc(NC(=O)c3ccncc3)ccc2O[C@H]1CN(C)Cc1ccc(-c2ccccc2)cc1	n	n	n
COc1ccc(S(=O)(=O)N2[C@@H]3CNC[C@H]2C3c2ccc(-c3cccc(C)c3)cc2)cc1 (stereo partly specified)	n	n	n
Cc1ccc(C)c(Nc2ccc3nonc3c2[N+](=O)[O-])c1	n	x	n
COc1ccc(NC(=O)Nc2cccc3c2O[C@H](CN(C)S(=O)(=O)c2ccccc2)[C@H](C)CN([C@@H](C)CO)C3=O)cc1	n	n	80.1
CO[C@H]1CN(C)C(=O)c2ccc(NS(=O)(=O)c3ccc(C)cc3)cc2OC[C@H](C)N(C(=O)NC(C)C)C[C@H]1C	x	n	x
COc1ccc(C#Cc2ccc3c(c2)O[C@@H](CN(C)C(=O)Nc2cccc(OC)c2)[C@@H](C)CN([C@@H](C)CO)S3(=O)=O)cc1	n	n	n
CCCC(=O)N1CCC2(CC1)CN(C(=O)C1CC1)[C@H](CO)c1[nH]c3cc(OC)ccc3c12	n	n	34
CCCC#Cc1cnc2c(c1)C(=O)N([C@@H](C)CO)C[C@@H](C)[C@H](CN(C)C(=O)c1ccc3c(c1)OCO3)O2	n	n	83.5
C[C@@H]1CN([C@H](C)CO)C(=O)c2cc(NS(=O)(=O)c3ccc(F)cc3)ccc2O[C@@H](C)CCCCO[C@H]1CN(C)Cc1ccc(Cl)c(Cl)c1	n	n	n
COc1ccccc1S(=O)(=O)N(C)C[C@H]1OCc2ccccc2-c2c(n(C)c3ccccc23)C(=O)N([C@H](C)CO)C[C@@H]1C	15	n	u
COc1ccc(CNC(=O)C2CCCN2S(=O)(=O)c2ccc(C)cc2)cc1 (stereo unspecified)	x	n	x
CN1C(=O)c2cc(NS(=O)(=O)c3cccc(F)c3)ccc2OC[C@H]2O[C@H](CC(=O)O)CC[C@@H]21	n	n	n
COc1ccc(-c2sc3ccccc3c2/C=C/c2ccc(OC)c(OC)c2)cc1	n	n	n
CO[C@@H](C(=O)N(C)C[C@H]1OCc2ccccc2-c2c(n(C)c3ccccc23)C(=O)N([C@@H](C)CO)C[C@H]1C)c1ccccc1	x	n	x
OC[C@@H]1[C@H](c2ccc(-c3ccc(F)cc3)cc2)[C@@H]2CN(Cc3ccncc3)CCCCN12	n	n	38
O=C(C1CCCC1)N1CC2(C1)[C@@H](c1ccccc1)[C@H](CO)N2C(=O)CC1CC1	n	n	n
CCCC(=O)Nc1ccc2c(c1)OC[C@@H](C)N(C(=O)CN1CCOCC1)C[C@@H](C)[C@H](OC)CN(C)C2=O	n	n	21
CC(C)NC(=O)N(C)C[C@H]1Oc2c(NC(=O)c3ccc(-c4nccs4)cc3)cccc2C(=O)N([C@@H](C)CO)C[C@@H]1C	n	n	n
C[C@@H]1CN([C@H](C)CO)C(=O)Cc2cc(NC(=O)Nc3ccccc3)ccc2O[C@@H]1CN(C)S(=O)(=O)c1cn(C)cn1	n	n	n
C[C@@H]1CCCCO[C@H](CN(C)C(=O)NC2CCCCC2)[C@@H](C)CN([C@@H](C)CO)C(=O)c2cc(NS(=O)(=O)c3ccccc3)ccc2O1	n	n	n
O=C(c1ccccc1)N1CC(=O)N2[C@@H](CO)[C@@H](c3ccc(C#Cc4ccccc4)cc3)[C@@H]2C1	n	n	n

Bioassay records deposited in PubChem by Broad Institute.
